The values below come from ChEMBL document CHEMBL1129435, “Acyclic nucleotide analogs derived from 8-azapurines: synthesis and antiviral activity” (J Med Chem, 1996).

In brackets after ≈: the same amount, converted by molar mass.

A short description of assay [1]: Antiviral activity against thymidine kinase deficient herpes simplex virus-1 HSV-1 TK- VMW-1837 strain in E6SM cell culture. Conditions: Human alphaherpesvirus 1, E6SM. Format: functional, cell-based. The method in brief: (§1)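 Confluent cell monolayers in microtiter trays were inoculated with 100 CCID50 of virus. After 1 h adsorption the residual virus was removed. Cells were then incubated with serial compound concentrations (400, 200, 100, ... µg/mL). Cytopathicity was scored once it was complete in untreated infected controls. The value is the 50% inhibitory concentration, or the concentration reducing plaque formation by 50%, in µg/mL.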

For assay [2], the system named is Moloney murine sarcoma virus. Put plainly: Compound was tested for anti-retroviral activity against moloney murine sarcoma virus (MSV) in murine C3H/3T3 embryo fibroblast cell culture. It counts as functional, organism-based. A digest of the protocol: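 C3H/3T3 fibroblasts were seeded at 5 × 10⁵ cells/mL. After 24 h they were infected with 80 focus-forming units of MSV for 90-120 min at 37 °C; the virus came from tumours induced by intramuscular inoculation of 3-day-old NMRI mice. The medium was then replaced with fresh medium containing various compound concentrations. Transformation was scored microscopically after 6 days.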

The subject of assay [3] is Human alphaherpesvirus 3. Put plainly: Antiviral activity in TK+ varicella zoster virus (VZV) 07/1 strain in HEL cell culture. Format: functional, organism-based. Particulars: Human alphaherpesvirus 3, HEL.
Another assay concerns Human betaherpesvirus 5. Put plainly: Antiviral activity against cytomegalovirus (CMV) AD169 strain in HEL cell culture. Format: functional, organism-based. Particulars: Human betaherpesvirus 5, HEL. The method in brief:
as §1

The test system of assay [4] is Human immunodeficiency virus 2. Nature of the assay: Inhibition of human immunodeficiency virus-2 (HIV-2) induced cytopathicity in CEM cells. Format: functional, organism-based. Particulars: Human immunodeficiency virus 2, CCRF-CEM.
The test system of a further assay is Vaccinia virus. Put plainly: Antiviral activity against vaccinia virus (VV) in E6SM cell culture. It counts as functional, organism-based. Particulars: Orthopoxvirus vaccinia.
In another assay the test system is Cytomegalovirus. Nature of the assay: Antiviral activity against cytomegalovirus (CMV) Davis strain in HEL cell culture. Format: functional, organism-based. Particulars: Human betaherpesvirus 5, HEL. A digest of the protocol: as §1
A short description of assay [5]: Antiviral activity against herpes simplex virus-1 KOS in E6SM cell culture. It counts as functional, cell-based. Conditions: Human alphaherpesvirus 1, E6SM. The method in brief: as §1
The test system of another assay is Human alphaherpesvirus 1. Put plainly: Antiviral activity against thymidine kinase deficient herpes simplex virus-1 HSV-1 TK- B2006 strain in E6SM cell culture. It counts as functional, organism-based. Conditions: Human alphaherpesvirus 1, E6SM. A digest of the protocol: as §1
For assay [6], the system named is Human alphaherpesvirus 3. Nature of the assay: Antiviral activity in TK+ varicella zoster virus (VZV) YS strain in HEL cell culture. It counts as functional, organism-based. Conditions: Human alphaherpesvirus 3, HEL.
A further assay concerns Human alphaherpesvirus 2. Nature of the assay: Antiviral activity in herpes simple virus-2 (HSV-2) Lyons strain in E6SM cell culture. Format: functional, organism-based. Particulars: Human alphaherpesvirus 2, E6SM. A digest of the protocol: as §1
Assay [7] has as its system Human immunodeficiency virus 1. Nature of the assay: Inhibition of human immunodeficiency virus-1 (HIV-1) induced cytopathicity in human MT-4 cells. Conditions: Human immunodeficiency virus 1, MT4. Format: functional, organism-based. A digest of the protocol:
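MT-4 cells (~4 × 10⁵ cells/mL) were infected with HIV-1(IIIB) at 100 CCID50 per µL. Infected cells were seeded into wells containing compound dilutions and incubated 5 days at 37 °C. Viable cells were then counted by trypan blue exclusion in a blood cell counting chamber.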

Assay [8] has as its system Human immunodeficiency virus 1. Put plainly: Inhibition of human immunodeficiency virus-1 (HIV-1) induced cytopathicity in CEM cells. It counts as functional, organism-based. Conditions: Human immunodeficiency virus 1, CCRF-CEM. A digest of the protocol:
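CEM cells (~3 × 10⁵ cells/mL) were infected with HIV-1(IIIB) at 100 CCID50 per µL. Infected cells were plated with compound dilutions and incubated 4 days at 37 °C. Giant cell formation was then examined microscopically.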
(In general: Damage to the host cells serves as the signal in cytopathic effect assays.)

The subject of assay [9] is Human alphaherpesvirus 3. Put plainly: Antiviral activity in TK+ varicella zoster virus (VZV) OKA strain in HEL cell culture. It counts as functional, organism-based. Particulars: Human alphaherpesvirus 3, HEL.

One may read the IC50 as the concentration at which inhibition is half-maximal. Low readings indicate higher potency, high ones lower potency.

On to `C[C@H](Cn1nnc2c(N)ncnc21)OCP(=O)(O)O`, for which the IC50 in assay [1] was 100 µg/mL (≈ 347 µM); in [2], 0.85 µg/mL (≈ 2.95 µM); in the assay with Human alphaherpesvirus 3 [3], 5 µg/mL (≈ 17.3 µM); with Human betaherpesvirus 5, above 40 µg/mL; in assay [4] it was 10 µg/mL (≈ 34.7 µM); in the assay with Vaccinia virus, above 400 µg/mL. For the same compound, the IC50 with Cytomegalovirus is above 40 µg/mL; in [5] it was 70 µg/mL (≈ 243 µM); in the assay on Human alphaherpesvirus 1, 70 µg/mL (≈ 243 µM); in the assay on Human alphaherpesvirus 3 [6], 8 µg/mL (≈ 27.8 µM); in the assay on Human alphaherpesvirus 2, 100 µg/mL (≈ 347 µM); in assay [7], 5.2 µg/mL (≈ 18 µM). For the same compound, the figures for the IC50 (in [8]; in the assay on Human alphaherpesvirus 3 [9]) were 7 µg/mL (≈ 24.3 µM) and 8 µg/mL (≈ 27.8 µM), respectively.
For `C[C@@H](Cn1nnc2c(O)nc(N)nc21)OCP(=O)(O)O`, the IC50 is 300 µg/mL (≈ 986 µM) in assay [1]; 27 µg/mL (≈ 88.8 µM) in assay [2]; above 40 µg/mL in the assay with Human alphaherpesvirus 3 [3]; above 40 µg/mL in the assay on Human betaherpesvirus 5; 85 µg/mL (≈ 279 µM) in assay [4]; 300 µg/mL (≈ 986 µM) in the assay on Vaccinia virus. In addition, the IC50 was above 40 µg/mL in the assay with Cytomegalovirus; 300 µg/mL (≈ 986 µM) in [5]; above 400 µg/mL with Human alphaherpesvirus 1; 4 µg/mL (≈ 13.1 µM) in the assay on Human alphaherpesvirus 3 [6]; 300 µg/mL (≈ 986 µM) in the assay with Human alphaherpesvirus 2; 52.7 µg/mL (≈ 173 µM) in [7]. Also, the concentration for half-maximal inhibition (IC50) turned out to be 40 µg/mL (≈ 131 µM) in assay [8] and 10 µg/mL (≈ 32.9 µM) with Human alphaherpesvirus 3 [9].
For `Nc1nc(O)c2nnn(CCOCP(=O)(O)O)c2n1`, the IC50 in assay [1] worked out at 2 µg/mL (≈ 6.89 µM); in [2], 0.32 µg/mL (≈ 1.1 µM); in the assay on Human alphaherpesvirus 3 [3], 0.1 µg/mL (≈ 0.345 µM); in the assay on Human betaherpesvirus 5, 2.3 µg/mL (≈ 7.93 µM); in [4], 2 µg/mL (≈ 6.89 µM); in the assay with Vaccinia virus it was 0.7 µg/mL (≈ 2.41 µM). The 50% inhibitory concentration (IC50) in the assay on Cytomegalovirus amounted to 2.3 µg/mL (≈ 7.93 µM); in assay [5], 2 µg/mL (≈ 6.89 µM); in the assay with Human alphaherpesvirus 1, 7 µg/mL (≈ 24.1 µM); in the assay on Human alphaherpesvirus 3 [6], 0.04 µg/mL (≈ 0.138 µM); with Human alphaherpesvirus 2, 2 µg/mL (≈ 6.89 µM); in assay [7], 2 µg/mL (≈ 6.89 µM). In addition, the concentration for half-maximal inhibition (IC50) in assay [8] amounted to 2 µg/mL (≈ 6.89 µM); in the assay with Human alphaherpesvirus 3 [9], 0.4 µg/mL (≈ 1.38 µM).
In the case of `Nc1nc(N)c2nnn(C[C@@H](CO)OCP(=O)(O)O)c2n1`, the concentration for half-maximal inhibition (IC50) was 40 µg/mL (≈ 125 µM) in assay [1]; 1 µg/mL (≈ 3.13 µM) in assay [2]; 6 µg/mL (≈ 18.8 µM) in the assay on Human alphaherpesvirus 3 [3]; 100 µg/mL (≈ 313 µM) in the assay with Human betaherpesvirus 5; above 100 µg/mL in [4]; 20 µg/mL (≈ 62.7 µM) with Vaccinia virus. In addition, the IC50 in the assay with Cytomegalovirus was 100 µg/mL (≈ 313 µM); in assay [5], 20 µg/mL (≈ 62.7 µM); in the assay with Human alphaherpesvirus 1, 20 µg/mL (≈ 62.7 µM); with Human alphaherpesvirus 3 [6], 6 µg/mL (≈ 18.8 µM); in the assay with Human alphaherpesvirus 2, 40 µg/mL (≈ 125 µM); in assay [7], above 100 µg/mL. Moreover, the values for the IC50 (in [8]; in the assay on Human alphaherpesvirus 3 [9]) were above 100 µg/mL and 9 µg/mL (≈ 28.2 µM), respectively.
For the compound `C[C@H](Cn1nc2nc(N)nc(N)c2n1)OCP(=O)(O)O`, the IC50 in assay [1] is above 200 µg/mL; in assay [2], 28.4 µg/mL (≈ 93.7 µM); in the assay with Human alphaherpesvirus 3 [3], above 50 µg/mL; in the assay on Human betaherpesvirus 5 it was above 50 µg/mL; in assay [4] it was above 100 µg/mL; in the assay with Vaccinia virus, above 100 µg/mL. The concentration for half-maximal inhibition (IC50) was above 50 µg/mL in the assay on Cytomegalovirus; above 100 µg/mL in assay [5]; 200 µg/mL (≈ 660 µM) with Human alphaherpesvirus 1; above 50 µg/mL with Human alphaherpesvirus 3 [6]; above 200 µg/mL in the assay with Human alphaherpesvirus 2; above 100 µg/mL in assay [7]. In addition, the results for the IC50 (in assay [8]; in the assay on Human alphaherpesvirus 3 [9]) were above 100 µg/mL and above 50 µg/mL, respectively.
For `C[C@H](Cn1nnc2c(O)nc(N)nc21)OCP(=O)(O)O`, the half-inhibitory concentration (IC50) in assay [1] was 20 µg/mL (≈ 65.7 µM); in assay [2], 0.43 µg/mL (≈ 1.41 µM); in the assay with Human alphaherpesvirus 3 [3] it was 20 µg/mL (≈ 65.7 µM); in the assay with Human betaherpesvirus 5, 50 µg/mL (≈ 164 µM); in assay [4], 2 µg/mL (≈ 6.57 µM); in the assay with Vaccinia virus it was above 100 µg/mL. Also, the half-inhibitory concentration (IC50) with Cytomegalovirus is 35 µg/mL (≈ 115 µM); in assay [5] it was 20 µg/mL (≈ 65.7 µM); with Human alphaherpesvirus 1, above 100 µg/mL; with Human alphaherpesvirus 3 [6], 28 µg/mL (≈ 92 µM); with Human alphaherpesvirus 2, 20 µg/mL (≈ 65.7 µM); in assay [7] it was 2.42 µg/mL (≈ 7.96 µM). Also, the IC50 came out at 2 µg/mL (≈ 6.57 µM) in assay [8] and 40 µg/mL (≈ 131 µM) in the assay with Human alphaherpesvirus 3 [9].
